Data from the array DNA melting data of Ke et al. (doi:10.1101/2024.01.08.574731).

Assays:
[1] = folding enthalpy; higher = less favourable; fluorescence melt of hairpins on a sequencing array, two-state fit; conditions: sodium 0.088 M
In short: (§1)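 Library hairpins on a sequenced MiSeq flow cell carried annealed Cy3 and quencher oligos, and their Cy3 fluorescence was imaged in 50 mM Na-HEPES pH 8.0 with 25 mM NaCl, in 2.5 °C steps up to 60 °C. Signals were normalised to Cy3 before quenching and to control constructs. Melting temperature and folding enthalpy were obtained from bootstrapped two-state fits, combined by inverse-variance weighting across four replicates, and the fitted temperatures were then raised by 9.35 °C to match UV melts.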

[2] = melting temperature; fluorescence melt of hairpins on a sequencing array, two-state fit, raised by 9.35 °C to match UV melts; conditions: sodium 0.088 M
In short: as §1

| Sequence | folding enthalpy [1] | Tm [2] |
| --- | --- | --- |
| GCCTAATCGAAAGATGGC (((..(((....)))))) | -27.4 kcal/mol | 44.1 °C |
| GCCTACGAAAGTACGGC ((((((....))).))) | -28.8 kcal/mol | 51.5 °C |
| GCCTACGGAAACGTAAGC ((.((((....)))).)) | -19.8 kcal/mol | 36.1 °C |
| GCCTAGCGAAAGCTAAGC ((.((((....)))).)) | -17.1 kcal/mol | 48.9 °C |
| GCCTAGCGAAAGCTCTGC ((..(((....)))..)) | -11.7 kcal/mol | 34.3 °C |
| GCCTAGCGAAAGCTGGC (((.(((....)))))) | -29.2 kcal/mol | 64.8 °C |
| GCCTAGCGAAAGCTTTGC ((..(((....)))..)) | -12 kcal/mol | 33.4 °C |
| GCCTAGGCGAAAGCCGGC (((..(((....)))))) | -13.3 kcal/mol | 65.8 °C |
| GCCTAGGGAAACCCAGGC ((((.((....)).)))) | -31.6 kcal/mol | 50.6 °C |
| GCCTAGGGAAACTTAGGC (((((.(....).))))) | -31.6 kcal/mol | 47.5 °C |
| GCCTATGGAAACATAAGC ((.((((....)))).)) | -15.6 kcal/mol | 27.6 °C |
| GCCTCATCGAAAGATGGC (((..(((....)))))) | -10.1 kcal/mol | 43.8 °C |
| GCCTCCCGAAAGGGTGGC (((.(((....))).))) | -36.1 kcal/mol | 67.9 °C |
| GCCTCCGAAAGGACCGGC ((((((....)))..))) | -25 kcal/mol | 43.1 °C |
| GCCTCCGGAAACGGGGGC (((.(((....))).))) | -31 kcal/mol | 67.1 °C |
| GCCTCCTCGAAAGAGGGC (((..(((....)))))) | -9.35 kcal/mol | 43.9 °C |
| GCCTCGCGAAAGCAAGGC ((((.((....)).)))) | -30 kcal/mol | 65.1 °C |
| GCCTCGCGAAAGCCAAGC ((.(.((....)).).)) | -6.14 kcal/mol | 28.4 °C |
| GCCTCGCGAAAGCGAAGC ((.((((....)))).)) | -18.7 kcal/mol | 56.5 °C |
| GCCTCGCGAAAGCTAGGC ((((.((....)).)))) | -33 kcal/mol | 65.2 °C |
| GCCTCGCGAAAGCTCGGC (((..((....))..))) | -26.6 kcal/mol | 46.4 °C |
| GCCTCGCGAAAGCTGGGC (((..((....))..))) | -22.2 kcal/mol | 55.4 °C |
| GCCTCGGCGAAAGCCGGC (((..(((....)))))) | -4.13 kcal/mol | 54.4 °C |
| GCCTCGGGAAACCAAGGC ((((.((....)).)))) | -34.9 kcal/mol | 47.6 °C |

| Sequence | folding enthalpy [1] | Tm [2] |
| --- | --- | --- |
| GCCTCGGGAAACCGAAGC ((.((((....)))).)) | -23.9 kcal/mol | 44.6 °C |
| GCCTGAACGAAAGTTGGC (((..(((....)))))) | -23.2 kcal/mol | 45.5 °C |
| GCCTGAGGAAACTCGGGC (((.(((....))).))) | -40.8 kcal/mol | 57.4 °C |
| GCCTGCGAAAGCACCGGC ((((((....)))..))) | -18.5 kcal/mol | 46.6 °C |
| GCCTGCGAAAGCACGGC ((((((....))).))) | -29.7 kcal/mol | 63.2 °C |
| GCCTGCGAAAGCATCGGC ((((((....)))..))) | -19.1 kcal/mol | 47.2 °C |
| GCCTGGCGAAAGCAGGGC (((..((....))..))) | -26.7 kcal/mol | 65.6 °C |
| GCCTGGCGAAAGCCCGGC (((.(((....))).))) | -35.3 kcal/mol | 59.4 °C |
| GCCTGGCGAAAGCCCTGC ((..(((....)))..)) | -12.2 kcal/mol | 32.6 °C |
| GCCTGGCGAAAGCCGCGC ((..(((....)))..)) | -16.8 kcal/mol | 52.3 °C |
| GCCTGGCGAAAGCCTAGC ((..(((....)))..)) | -12.8 kcal/mol | 41 °C |
| GCCTGGCGAAAGCGCGGC (((..((....))..))) | -19 kcal/mol | 57.1 °C |
| GCCTGGCGAAAGCTTGGC (((..((....))..))) | -26.5 kcal/mol | 59.4 °C |
| GCCTGGGGAAACCTGGGC (((..((....))..))) | -32.3 kcal/mol | 50.3 °C |
| GCCTGGGGAAACTCAGGC (((((.(....).))))) | -36 kcal/mol | 58.4 °C |
| GCCTGTACGAAAGTAGGC (((..(((....)))))) | -29.1 kcal/mol | 48.9 °C |
| GCCTGTGGAAACACGGGC (((.(((....))).))) | -41 kcal/mol | 61.9 °C |
| GCCTTAACGAAAGTTGGC (((..(((....)))))) | -26.5 kcal/mol | 43.7 °C |
| GCCTTACCGAAAGGTGGC (((..(((....)))))) | -23.6 kcal/mol | 48.8 °C |
| GCCTTATCGAAAGATGGC (((..(((....)))))) | -28.7 kcal/mol | 42.6 °C |
| GCCTTCCCGAAAGGGGGC (((..(((....)))))) | -17.2 kcal/mol | 47.7 °C |
| GCCTTCGAAAGAAAGGGC ((((((....)))..))) | -29.4 kcal/mol | 43.1 °C |
| GCCTTCGAAAGAAATGGC ((((((....)))..))) | -24.6 kcal/mol | 38.5 °C |
| GCCTTCGAAAGAACCGGC ((((((....)))..))) | -19.4 kcal/mol | 33.9 °C |

| Sequence | folding enthalpy [1] | Tm [2] |
| --- | --- | --- |
| GCCTTCGAAAGAATAGGC ((((((....)))..))) | -28.8 kcal/mol | 44.8 °C |
| GCCTTCGGAAACGAAAGC ((.((((....)))).)) | -22 kcal/mol | 40.4 °C |
| GCCTTCGGAAACGGAGGC ((((.((....)).)))) | -40.4 kcal/mol | 58.6 °C |
| GCCTTGCGAAAGCAGGC (((.(((....)))))) | -24 kcal/mol | 66.7 °C |
| GCCTTGCGAAAGCCACGC ((.(.((....)).).)) | -7.87 kcal/mol | 46.8 °C |
| GCCTTGCGAAAGCGACGC ((.(.((....)).).)) | -10.5 kcal/mol | 48.2 °C |
| GCCTTGCGAAAGCTCGGC (((..((....))..))) | -21.9 kcal/mol | 53.1 °C |
| GCCTTGCGAAAGCTGGGC (((..((....))..))) | -25.9 kcal/mol | 62.6 °C |
| GCCTTTGAAAAAAGGC ((((((....)))))) | -32.6 kcal/mol | 59.2 °C |
| GCCTTTGGAAACAGAGGC ((((.((....)).)))) | -31.1 kcal/mol | 48.2 °C |
| GCGAAACTTCGC ((((....)))) | -19.9 kcal/mol | 51.1 °C |
| GCGAAAGCTCGC ((((....)))) | -11 kcal/mol | 56.8 °C |
| GCGAAATCGAAAGATCGC (((..(((....)))))) | -28.1 kcal/mol | 47.5 °C |
| GCGAAATCTCGC ((((....)))) | -20.3 kcal/mol | 45.2 °C |
| GCGAAATTCGC ((((...)))) | -18.2 kcal/mol | 43.1 °C |
| GCGAACCCTCGC ((((....)))) | -23.2 kcal/mol | 47 °C |
| GCGAACGAAAGTTACCGC ((((((....)))..))) | -22.1 kcal/mol | 37.7 °C |
| GCGAACGAAAGTTCACGC ((((((....)))..))) | -22.9 kcal/mol | 48.9 °C |
| GCGAACGAAAGTTCTCGC ((((((....)))..))) | -18.8 kcal/mol | 45.6 °C |
| GCGAACGAAAGTTGCCGC ((((((....)))..))) | -16.6 kcal/mol | 42.4 °C |
| GCGAACGAAAGTTGCGC ((((((....))).))) | -36.9 kcal/mol | 53.9 °C |
| GCGAACGAAAGTTTACGC ((((((....)))..))) | -21.2 kcal/mol | 43 °C |
| GCGAACGAAAGTTTTCGC ((((((....)))..))) | -26.6 kcal/mol | 44.1 °C |
| GCGAACGCGAAAGCGCGC (((..(((....)))))) | -14.7 kcal/mol | 60.1 °C |

| Sequence | folding enthalpy [1] | Tm [2] |
| --- | --- | --- |
| GCGAACGGAAACATTCGC (((((.(....).))))) | -32.7 kcal/mol | 48.2 °C |
| GCGAACGGAAACGCTCGC ((((.((....)).)))) | -41.5 kcal/mol | 55.7 °C |
| GCGAACGTCGC ((((...)))) | -18.8 kcal/mol | 45.8 °C |
| GCGAAGCATCGC ((((....)))) | -8.14 kcal/mol | 59.5 °C |
| GCGAAGCGAAAGCAACGC (((..((....))..))) | -11 kcal/mol | 48.4 °C |
| GCGAAGCGAAAGCAGCGC (((..((....))..))) | -16.6 kcal/mol | 57.7 °C |
| GCGAAGCGAAAGCTAAGC ((..(((....)))..)) | -16.5 kcal/mol | 54.4 °C |
| GCGAAGCGAAAGCTCCGC (((.(((....))).))) | -36.7 kcal/mol | 50.9 °C |
| GCGAAGGGAAACCCTCGC ((((.((....)).)))) | -42.3 kcal/mol | 53.4 °C |
| GCGAAGGGAAACTTTCGC (((((.(....).))))) | -30.2 kcal/mol | 51 °C |
| GCGAAGGTCGC ((((...)))) | -15.3 kcal/mol | 49.9 °C |
| GCGAATCCTCGC ((((....)))) | -24.5 kcal/mol | 46.3 °C |
| GCGAATCGAAAGATGCGC (((.(((....))).))) | -42.4 kcal/mol | 60.6 °C |
| GCGAATTATCGC ((((....)))) | -21.3 kcal/mol | 47.8 °C |
| GCGAATTGTCGC ((((....)))) | -17 kcal/mol | 46 °C |
| GCGACACGAAAGTGCGC (((.(((....)))))) | -22.7 kcal/mol | 63.9 °C |
| GCGACACTCGC ((((...)))) | -18.2 kcal/mol | 53.1 °C |
| GCGACAGCTCGC ((((....)))) | -9.44 kcal/mol | 67 °C |
| GCGACAGTTCGC ((((....)))) | -17.4 kcal/mol | 47.7 °C |
| GCGACATTTCGC ((((....)))) | -22 kcal/mol | 48.8 °C |
| GCGACCAATCGC ((((....)))) | -23.6 kcal/mol | 44 °C |
